Results as given in PMC3700226 (Organic & Biomolecular Chemistry, 2012).

Assays:
[1] = system: HT1080 cells; experiment: Luminescent cell viability assay; format: cell-based, human; settings: ratio of 72 h IC50 values, WI-38 = 1.0
Outline: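 HeLa, HT1080, U2OS and WI-38 cells were grown in DMEM with 10% FCS. Cells were plated at 4000 per well and left 24 h, then serially diluted test compound (0–40 μM) was added. Viability was read by CellTiter-Glo luminescence after 72 h, 20 min after reagent addition at rt, in triplicate. IC50 values were determined separately for HT1080 and for WI-38.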

[2] = system: HT1080 cells; experiment: β-Galactosidase senescence assay; format: cell-based, human; settings: HT1080, 8 days of incubation at respective IC50
Outline: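 HT1080 cells were treated 4 d with test compound at its IC50, or untreated, then reseeded at 4000 per chamber-slide well for another 4 d of treatment. Cells were fixed in 2% formaldehyde/0.2% glutaraldehyde for 15 min. They were stained 16 h at 37 °C with 1 mg ml−1 X-gal in pH 6.0 citrate/phosphate buffer containing ferro/ferricyanide for senescence-associated β-galactosidase.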

[3] = system: telomeric 3′ G-overhang in HT1080 cells; experiment: Non-denaturing hybridization assay of telomeric G-overhang; format: cell-based, human; settings: HT1080, respective IC50, time course of 12 days
[4] = system: HeLa, HT1080, U2OS and WI-38 cells; experiment: Luminescent cell viability assay, panel of four human cell lines; format: cell-based; settings: 3 days of exposure; concentrations up to 40 µM
[5] = system: human telomeric G-quadruplex-forming sequence (H-Telo); experiment: FRET-melting assay, H-Telo; format: binding; settings: 1 µM compound, 200 nM oligonucleotide, 60 mM potassium cacodylate pH 7.4
Outline: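 Dual FAM/TAMRA-labelled H-Telo oligonucleotide was annealed at 400 nM (94 °C for 10 min, then cooled to rt at 0.1 °C min−1). It was mixed with test compound in 60 mM potassium cacodylate, pH 7.4, at 200 nM final oligonucleotide. Fluorescence was read with excitation at 483 nm and emission at 533 nm. Melting-temperature shift was measured in triplicate.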

[6] = system: HT1080 cells; experiment: Long-term growth assay; format: cell-based, human; settings: HT1080, incubated at respective IC50 over 30 days
Outline: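 HT1080 cells were seeded at 300000 per T-25 flask with test compound at its IC50, or untreated. Every 3–4 days cells were split, counted with a haemocytometer and reseeded at 300000. Population doublings were calculated as PD = ln(n1/n2)/ln2 and run in triplicate. Dead cells were counted at each time point by trypan blue exclusion.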

NCCOc1cc(C(=O)Nc2cc(OCCN)c3ccccc3n2)nc(C(=O)Nc2cc(OCCN)c3ccccc3n2)c1 [Compound 1, pyridostatin]
Selectivity ratio HT1080 over WI-38 [1]: 18.5

NCCOc1cc(C(=O)Nc2cc(OCCN3CCCC3)c3ccccc3n2)nc(C(=O)Nc2cc(OCCN3CCCC3)c3ccccc3n2)c1 [Compound 9]
Senescent cells (β-galactosidase staining) [2]: presence of senescent cells

O=C(Nc1cc(OCCN2CCCC2)c2ccccc2n1)c1cc(OCCN2CCCC2)cc(C(=O)Nc2cc(OCCN3CCCC3)c3ccccc3n2)n1 [Compound 10]
Senescent cells (β-galactosidase staining) [2]: presence of senescent cells
Kinetics of G-overhang degradation (in words) [3]: most potent to induce an early effect

COc1cc(C(=O)Nc2cc(OC)c3ccccc3n2)nc(C(=O)Nc2cc(OC)c3ccccc3n2)c1 [Compound 14]
Growth inhibition against the panel of cell lines (in words) [4]: did not exhibit growth inhibitory properties

O=C(Nc1cc(OCCN2CCCC2)c2ccccc2n1)c1cc(Cl)cc(C(=O)Nc2cc(OCCN3CCCC3)c3ccccc3n2)n1 [Compound 17]
Senescent cells (β-galactosidase staining) [2]: presence of senescent cells
Kinetics of G-overhang degradation (in words) [3]: most potent to induce an early effect

NCCOc1cc(NC(=O)c2cc(OCc3ccc(F)cc3)cc(C(=O)Nc3cc(OCCN)c4ccccc4n3)n2)nc2ccccc12 [Compound 20]
FRET ΔTm, H-Telo [5]: 8.8 K
Exposure time after which flattening of the population doubling curve started [6]: 19 days

O=C(Nc1cc(OCCN2CCCC2)c2ccccc2n1)c1cc(OCc2ccc(F)cc2)cc(C(=O)Nc2cc(OCCN3CCCC3)c3ccccc3n2)n1 [Compound 21]
FRET ΔTm, H-Telo [5]: 4.3 K
